The source made the active and inactive calls. The rule behind the calls is not given here. Where only a bound is given, the exact number is not on record here.

Data set [1] concerns the target RAF proto-oncogene serine/threonine-protein kinase (Homo sapiens, UniProt P04049, Y340D/Y341D). Nature of the data set: Inhibition of human recombinant c-Raf Y340D/Y341D mutant (306 to end residues) using inactive MEK1 as substrate incubated for 40 mins in presence of [gamma33P-ATP] by radiometric scintillation counting analysis.
For data set [2], the target named is T1, Phosphatidylinositol 4,5-bisphosphate 3-kinase catalytic subunit alpha isoform (Homo sapiens, UniProt P42336). Nature of the data set: Inhibition of PI3Kalpha (unknown origin) transfected in human Rh30 cells assessed as reduction in AKT phosphorylation at Ser473 at 14 nM by western blot analysis. The class given is cell-based. In a few lines:
(§1)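 Rh30 cells ectopically expressing membrane-anchored, N-terminally myristoylated, constitutively active p110α, β, γ or δ. Akt phosphorylation assessed by Western blot; lysates made in RIPA buffer, equal protein heated at 95 °C for 10 min in SDS loading buffer.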
(Immunoblotting shows a protein as a band on a membrane.)

Data set [3] addresses T1, Phosphatidylinositol 4,5-bisphosphate 3-kinase catalytic subunit alpha isoform. Nature of the data set: Inhibition of PI3Kalpha in human U87MG cells assessed as reduction in rhIGF1-stimulated AKT phosphorylation at Thr308 treated for 1 hr followed by incubation with IGF1 for 10 mins by western blot analysis. The class given is cell-based. As to conditions: U-87 MG, dose 0.01-1 µM, time 70.0 min. In outline: (§2)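 U87MG or Rh30 cells held 24 h in serum-free medium, exposed to compound for 1 h, then stimulated with 50 ng/ml IGF-I for 10 min. Lysates blotted for Akt, pAkt T308 and pAkt S473.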

Data set [4] shares this target. The data set can be described thus: Inhibition of PI3Kalpha in human Rh30 cells assessed as reduction in rhIGF1-stimulated AKT phosphorylation at Thr308 treated for 1 hr followed by incubation with IGF1 for 10 mins by western blot analysis. The class given is cell-based. As to conditions: dose 0.01-1 µM, time 70.0 min. In a few lines: as §2
In data set [5] the test system is BT-474. The data set can be described thus: Antiproliferative activity against human BT-474 cells assessed as reduction in cell viability after 72 hrs by sulforhodamine B assay. As to conditions: BT-474, 72 h. Type of data set: functional, cell-based. In a few lines:
(§3)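 SRB assay. Exponentially growing cells seeded at 3000–5000/well, compounds added serially diluted after 24 h, cultured 72 h. Cells fixed with 10% TCA, stained with SRB, dye dissolved in 10 mM Tris-HCl, absorbance read at 560 nm. Inhibition = (ODcontrol − ODtreated)/ODcontrol × 100%. IC50 is the mean of at least three independent tests.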
A general note: In SRB staining, fixed cells bind dye roughly in proportion to their protein.

Data set [6] concerns MCF7. Nature of the data set: Antiproliferative activity against human MCF7 cells assessed as reduction in cell viability after 72 hrs by sulforhodamine B assay. The class given is functional, cell-based. As to conditions: MCF7, 72 h. In a few lines:
as §3

Data set [7] concerns T47D. Nature of the data set: Antiproliferative activity against human T47D cells assessed as reduction in cell viability after 72 hrs by sulforhodamine B assay. The class given is functional, cell-based. In a few lines: as §3
Data set [8] deals with Mus musculus. Nature of the data set: In vivo inhibition of PI3Kalpha in BALB/cA nude mouse xenografted with human SK-OV-3 cells assessed as reduction in AKT phosphorylation at Ser473 residue in tumor at 5 mg/kg, po measured after 2 hrs by Western blot analysis. Type of data set: functional, organism-based. In a few lines:
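Nude mice carrying SKOV-3 xenografts of 200 mm³ got a single oral 5 mg/kg dose. Tumors were collected at 0, 2, 4 or 8 h, homogenized, and pAkt S473 probed by Western blot.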
For orientation: In xenograft studies the graft and the host belong to different species.

The test system of data set [9] is SK-OV-3. The data set can be described thus: Antitumor activity against human SK-OV-3 cells xenografted in BALB/cA nude mouse assessed as tumor growth at 5 mg/kg, po administered once a day for 21 days and measured twice per week. Type of data set: functional. As to conditions: dose 5 mg/kg/day; time 21 day. In outline: (§4)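 Female BALB/cA nude mice, 4–5 weeks old. SKOV-3 xenografts passaged once in vivo, then 1.5 mm³ fragments implanted s.c. in the right flank by trocar. At about 100 mm³ mice were randomized to vehicle or drug given orally once daily. Tumor size and body weight measured twice weekly; V = length × width²/2.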

In data set [10] the test system is SK-OV-3. The data set can be described thus: Antitumor activity against human SK-OV-3 cells xenografted in BALB/cA nude mouse assessed as tumor growth at 10 mg/kg, po administered once a day for 21 days and measured twice per week. Type of data set: functional. As to conditions: dose 10 mg/kg/day; time 21 day. In outline: as §4
Data set [11] is described as follows: Toxicity in 6 hrs fasted BALB/cA nude mouse xenografted with human SK-OV-3 cells assessed as blood glucose tolerance at 5 to 20 mg/kg, po administered once a day for 18 days and measured upto 2 hrs post-last dose by oral glucose tolerance test. As to conditions: in vivo, 432 h, dose 5-20 mg/kg/day, time 18 day. The class given is organism-based. In a few lines: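 Female BALB/cA nude mice, 4–5 weeks old, carried s.c. SKOV-3 xenograft fragments. They were dosed orally once daily for 18 days with vehicle or compound, then fasted 6 h and given glucose orally at 2 g/kg. Blood was sampled at set times up to 2 h, and glucose was measured with a blood glucose meter.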

A short description of data set [12]: Metabolic stability in rat hepatocytes assessed as half life. The class given is ADME, cell-based, Hepatocyte.
A short description of data set [13]: Metabolic stability in mouse hepatocytes assessed as half life. The class given is ADME, cell-based, Hepatocyte.
Data set [14] can be described thus: Metabolic stability in mouse hepatocytes assessed as intrinsic clearance. Type of data set: ADME, cell-based, Hepatocyte. As to conditions: read-out: CLH.
Data set [15] can be described thus: Cmax in rat at 10 mg/kg, po. As to conditions: in vivo. Type of data set: ADME, organism-based. Set-up: route oral, dose 10 mg/kg. In outline: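 Male rats given 10 mg/kg p.o.; Cmax and terminal half-life taken from the plasma concentration–time profile.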
The target in data set [16] is Phosphatidylinositol 4,5-bisphosphate 3-kinase catalytic subunit beta isoform (Homo sapiens) (UniProt P42338). The data set can be described thus: Inhibition of PI3Kbeta (unknown origin) transfected in human Rh30 cells assessed as reduction in AKT phosphorylation at Ser473 residue at 10XIC50 by western blot analysis. Type of data set: cell-based. In a few lines:
as §1

Data set [17] has as its target Phosphatidylinositol 4,5-bisphosphate 3-kinase catalytic subunit delta isoform (Homo sapiens) (UniProt O00329). The data set can be described thus: Inhibition of PI3Kdelta (unknown origin) transfected in human Rh30 cells assessed as reduction in AKT phosphorylation at Thr308 residue at 10XIC50 by western blot analysis. The class given is cell-based. In outline:
as §1

The target in data set [18] is Serine/threonine-protein kinase mTOR (Homo sapiens, UniProt P42345). Nature of the data set: Inhibition of human full length recombinant mTOR in presence of [gamma33P-ATP] by radiometric scintillation counting analysis.
In data set [19] the test system is LoVo. The data set can be described thus: Antiproliferative activity against human LoVo cells assessed as reduction in cell viability after 72 hrs by sulforhodamine B assay. The class given is functional, cell-based. In a few lines: as §3
The species entered for data set [20] is Homo sapiens. Nature of the data set: Selectivity index, ratio of IC50 for human PI3K p110delta/p85alpha to IC50 for human PI3Kalpha by HTRF assay. In a few lines:
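The PI3K isoforms were assayed with an HTRF kit. Each enzyme was incubated in assay buffer containing 10 μM PIP2, and the reaction was started with ATP and run 30 min at room temperature. Stop solution and detection mix were then added and light emission was read. IC50 values were averages of at least 3 separate determinations, and each index is the ratio of IC50 values.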

Data set [21] can be described thus: Inhibition of human PI3Kgamma R459Q mutant using PIP2 as substrate in presence of ATP measured after 30 mins by HTRF assay.
Data set [22] concerns the target PI3-kinase p110-delta/p85-alpha (Homo sapiens, UniProt O00329). The data set can be described thus: Inhibition of human PI3K p110delta/p85alpha using PIP2 as substrate in presence of ATP measured after 30 mins by HTRF assay.
The target in data set [23] is PI3K p110 beta/p85 alpha (Homo sapiens, UniProt P42338). Nature of the data set: Inhibition of human PI3K p110beta/p85alpha using PIP2 as substrate incubated for 30 mins in presence of ATP measured after 30 mins by HTRF assay.
Chain of PI3K p110 beta/p85 alpha (P27986 whole entry): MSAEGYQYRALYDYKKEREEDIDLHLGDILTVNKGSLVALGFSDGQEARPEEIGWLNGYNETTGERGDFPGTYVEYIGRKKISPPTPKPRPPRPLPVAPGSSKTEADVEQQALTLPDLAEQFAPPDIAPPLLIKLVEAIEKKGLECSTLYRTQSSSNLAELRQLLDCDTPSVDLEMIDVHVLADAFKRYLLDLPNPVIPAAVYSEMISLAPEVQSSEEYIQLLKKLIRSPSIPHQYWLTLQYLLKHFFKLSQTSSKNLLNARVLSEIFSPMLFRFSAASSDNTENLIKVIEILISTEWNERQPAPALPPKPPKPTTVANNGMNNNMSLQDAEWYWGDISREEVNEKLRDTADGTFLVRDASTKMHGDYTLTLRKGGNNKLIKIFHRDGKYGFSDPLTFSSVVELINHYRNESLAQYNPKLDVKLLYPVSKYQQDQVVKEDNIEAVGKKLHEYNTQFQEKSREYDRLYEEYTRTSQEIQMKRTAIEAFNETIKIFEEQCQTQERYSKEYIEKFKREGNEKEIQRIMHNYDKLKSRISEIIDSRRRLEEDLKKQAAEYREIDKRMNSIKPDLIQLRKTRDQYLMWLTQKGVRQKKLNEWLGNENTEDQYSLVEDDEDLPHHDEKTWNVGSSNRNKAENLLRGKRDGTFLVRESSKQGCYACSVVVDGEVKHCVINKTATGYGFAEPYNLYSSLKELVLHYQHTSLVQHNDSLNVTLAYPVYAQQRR
Chain of PI3K p110 beta/p85 alpha (P42338 whole entry): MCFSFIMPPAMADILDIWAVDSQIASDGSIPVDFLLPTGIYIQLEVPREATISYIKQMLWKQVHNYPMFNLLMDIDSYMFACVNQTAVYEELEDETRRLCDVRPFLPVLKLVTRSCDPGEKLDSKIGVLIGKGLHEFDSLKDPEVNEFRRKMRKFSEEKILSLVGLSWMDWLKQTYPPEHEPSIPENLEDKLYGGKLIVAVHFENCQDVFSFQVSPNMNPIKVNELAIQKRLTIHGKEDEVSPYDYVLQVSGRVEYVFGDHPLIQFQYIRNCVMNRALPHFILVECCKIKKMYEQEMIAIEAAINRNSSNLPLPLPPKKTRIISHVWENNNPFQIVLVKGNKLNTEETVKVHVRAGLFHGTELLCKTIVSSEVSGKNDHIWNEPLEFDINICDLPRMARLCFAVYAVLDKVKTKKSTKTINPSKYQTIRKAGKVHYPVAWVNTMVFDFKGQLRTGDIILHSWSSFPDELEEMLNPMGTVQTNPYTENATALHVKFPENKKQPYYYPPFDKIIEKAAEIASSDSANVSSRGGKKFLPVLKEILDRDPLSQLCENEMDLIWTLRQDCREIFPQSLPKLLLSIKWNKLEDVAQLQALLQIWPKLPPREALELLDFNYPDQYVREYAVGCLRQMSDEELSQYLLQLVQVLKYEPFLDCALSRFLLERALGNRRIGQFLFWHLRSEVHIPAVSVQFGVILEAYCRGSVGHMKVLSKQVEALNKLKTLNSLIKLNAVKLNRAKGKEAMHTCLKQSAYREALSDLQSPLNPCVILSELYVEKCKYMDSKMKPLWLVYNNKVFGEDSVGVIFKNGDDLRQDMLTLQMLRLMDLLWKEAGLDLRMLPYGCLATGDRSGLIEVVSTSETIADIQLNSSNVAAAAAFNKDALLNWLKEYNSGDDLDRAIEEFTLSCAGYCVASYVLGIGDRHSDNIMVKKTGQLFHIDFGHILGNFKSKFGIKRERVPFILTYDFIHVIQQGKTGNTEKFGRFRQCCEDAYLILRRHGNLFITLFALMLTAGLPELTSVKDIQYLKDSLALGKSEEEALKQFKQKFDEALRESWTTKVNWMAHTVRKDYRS

T1 sequence (P42336 whole entry, canonical isoform): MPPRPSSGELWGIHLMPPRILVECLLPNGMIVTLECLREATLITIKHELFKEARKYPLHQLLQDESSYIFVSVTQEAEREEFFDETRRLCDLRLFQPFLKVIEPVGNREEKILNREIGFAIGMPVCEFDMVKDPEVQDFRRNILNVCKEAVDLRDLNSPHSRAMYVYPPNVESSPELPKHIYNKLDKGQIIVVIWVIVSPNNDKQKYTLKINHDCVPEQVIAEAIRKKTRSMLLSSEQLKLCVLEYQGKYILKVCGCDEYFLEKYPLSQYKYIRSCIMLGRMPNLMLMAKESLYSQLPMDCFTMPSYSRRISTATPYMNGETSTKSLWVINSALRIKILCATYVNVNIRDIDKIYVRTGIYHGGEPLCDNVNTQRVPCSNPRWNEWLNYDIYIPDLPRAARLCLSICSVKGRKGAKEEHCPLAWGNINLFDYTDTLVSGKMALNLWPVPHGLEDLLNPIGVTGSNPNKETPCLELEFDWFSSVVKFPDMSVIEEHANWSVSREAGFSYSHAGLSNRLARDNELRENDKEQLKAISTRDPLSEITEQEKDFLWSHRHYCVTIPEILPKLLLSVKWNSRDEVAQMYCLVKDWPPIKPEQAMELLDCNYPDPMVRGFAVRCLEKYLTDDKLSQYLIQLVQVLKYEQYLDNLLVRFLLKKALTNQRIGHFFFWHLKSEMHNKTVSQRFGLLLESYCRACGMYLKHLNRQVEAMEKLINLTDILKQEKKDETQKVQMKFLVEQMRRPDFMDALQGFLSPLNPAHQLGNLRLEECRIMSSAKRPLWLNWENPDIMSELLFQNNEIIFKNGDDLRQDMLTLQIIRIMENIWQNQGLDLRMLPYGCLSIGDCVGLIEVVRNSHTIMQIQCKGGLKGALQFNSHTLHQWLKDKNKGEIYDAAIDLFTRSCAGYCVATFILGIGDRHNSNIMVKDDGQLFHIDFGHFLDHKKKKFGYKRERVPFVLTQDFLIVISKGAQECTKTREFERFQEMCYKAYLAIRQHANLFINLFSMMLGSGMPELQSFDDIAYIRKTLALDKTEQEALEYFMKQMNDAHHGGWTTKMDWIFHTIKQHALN
Chain of PI3-kinase p110-delta/p85-alpha (P27986 whole entry): as the sequence (P27986 whole entry) above
Chain of PI3-kinase p110-delta/p85-alpha (O00329 whole entry): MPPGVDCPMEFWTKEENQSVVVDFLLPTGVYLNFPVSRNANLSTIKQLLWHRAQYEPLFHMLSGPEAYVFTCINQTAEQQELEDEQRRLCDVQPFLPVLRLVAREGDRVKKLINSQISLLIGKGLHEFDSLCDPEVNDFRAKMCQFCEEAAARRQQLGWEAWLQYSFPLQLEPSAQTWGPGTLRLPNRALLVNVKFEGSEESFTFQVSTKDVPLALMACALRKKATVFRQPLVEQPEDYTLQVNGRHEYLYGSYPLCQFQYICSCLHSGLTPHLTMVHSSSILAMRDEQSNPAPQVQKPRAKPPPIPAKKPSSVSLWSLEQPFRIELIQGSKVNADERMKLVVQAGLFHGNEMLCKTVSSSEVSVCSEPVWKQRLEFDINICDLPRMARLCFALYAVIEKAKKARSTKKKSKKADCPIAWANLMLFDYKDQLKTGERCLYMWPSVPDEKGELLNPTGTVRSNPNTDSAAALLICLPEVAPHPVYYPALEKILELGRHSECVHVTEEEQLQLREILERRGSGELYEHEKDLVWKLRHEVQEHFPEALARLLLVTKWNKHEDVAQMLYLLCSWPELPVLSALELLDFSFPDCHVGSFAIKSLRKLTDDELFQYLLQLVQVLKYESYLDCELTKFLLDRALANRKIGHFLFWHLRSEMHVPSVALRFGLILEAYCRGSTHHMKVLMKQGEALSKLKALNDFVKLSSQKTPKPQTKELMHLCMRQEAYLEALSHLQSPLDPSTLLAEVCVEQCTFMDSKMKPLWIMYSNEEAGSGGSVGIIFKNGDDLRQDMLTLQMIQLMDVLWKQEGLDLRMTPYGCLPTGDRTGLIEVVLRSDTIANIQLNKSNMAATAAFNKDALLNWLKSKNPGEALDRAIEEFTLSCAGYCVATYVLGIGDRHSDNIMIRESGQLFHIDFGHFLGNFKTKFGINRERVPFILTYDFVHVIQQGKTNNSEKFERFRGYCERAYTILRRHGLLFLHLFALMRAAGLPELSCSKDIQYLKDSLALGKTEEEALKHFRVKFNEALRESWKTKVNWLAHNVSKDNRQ
Chain of Phosphatidylinositol 4,5-bisphosphate 3-kinase catalytic subunit delta isoform (Homo sapiens) (O00329 whole entry, canonical isoform): as the sequence (O00329 whole entry) above
Chain of RAF proto-oncogene serine/threonine-protein kinase (P04049 whole entry Y340D/Y341D, canonical isoform): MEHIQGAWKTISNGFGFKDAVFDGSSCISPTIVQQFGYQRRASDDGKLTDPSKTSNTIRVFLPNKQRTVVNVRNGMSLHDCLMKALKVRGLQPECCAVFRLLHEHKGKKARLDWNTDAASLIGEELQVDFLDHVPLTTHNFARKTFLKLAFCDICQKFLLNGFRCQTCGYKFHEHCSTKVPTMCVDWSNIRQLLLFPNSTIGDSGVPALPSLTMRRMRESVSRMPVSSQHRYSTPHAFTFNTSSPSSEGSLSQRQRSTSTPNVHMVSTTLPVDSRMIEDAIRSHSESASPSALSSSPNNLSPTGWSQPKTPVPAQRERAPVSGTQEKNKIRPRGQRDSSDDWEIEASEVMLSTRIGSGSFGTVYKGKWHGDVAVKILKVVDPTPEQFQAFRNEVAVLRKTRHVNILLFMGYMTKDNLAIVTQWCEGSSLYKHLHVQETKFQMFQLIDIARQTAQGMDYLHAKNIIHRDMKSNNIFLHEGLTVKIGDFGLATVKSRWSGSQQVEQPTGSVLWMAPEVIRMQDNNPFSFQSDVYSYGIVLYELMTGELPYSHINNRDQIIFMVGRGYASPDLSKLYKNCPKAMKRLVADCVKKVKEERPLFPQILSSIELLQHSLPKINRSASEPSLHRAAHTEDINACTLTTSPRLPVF
Chain of Phosphatidylinositol 4,5-bisphosphate 3-kinase catalytic subunit beta isoform (Homo sapiens) (P42338 whole entry, looked up, canonical isoform): as the sequence (P42338 whole entry) above

Turning to `COC(=O)Nc1cc(C(F)(F)F)c(-c2nc(N3CCOCC3)c3cc(CN4CCN(S(C)(=O)=O)CC4)cn3n2)cn1` [RISOVALISIB], the IC50 in data set [1] is 1000 nM; in data set [5] it was below 1000 nM; in [6], below 1000 nM; in [7], below 1000 nM; in data set [18], above 10 µM; in [19], below 1000 nM. In addition, the IC50 in data set [21] came out at 225 nM; in data set [22] it was 78.7 nM; in data set [23], 598 nM. For the same compound, the inhibition entry in [2], in [8], in data set [16] and in data set [17] was “Active” each time. Also, the inhibition entry in data set [3] and in data set [4] was “Dose-dependent effect” each time. For the same compound, the Activity was 67.4% in [9], 48.1% in [10] and “Non-Toxic” in data set [11]. The half-life stood at 147 min in [12] and 93.7 min in [13]. The CLint scaled in data set [14] stood at 21.6 mL/min/kg. This compound also had a Cmax in data set [15] of 832 ng/mL. Moreover, in data set [20], the Ratio IC50 came out at 13.

As a reminder, the IC50 is the point on the concentration scale where inhibition reaches its midpoint. For orientation: half-life means how long it takes for the measured level to halve. The Cmax is the peak of the concentration-time curve.
